TRPC6 inhibitor – mouse TRPC6 channel inhibition | hit rate 1.1% among 310,000 | B-score at 10 µM | HEK293-TRPC6, membrane potential dye, ACh-evoked depolarization; stronger effect = lower value;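 active means B-score under library mean minus 3 SD, initial fluorescence not abnormally high, positive integrated signal ratio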;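 further: B-score derived from integrated fluorescence ratio over the kinetic read; more negative B-score means stronger inhibition of depolarization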
Target sequence (Q61143 whole entry, looked up): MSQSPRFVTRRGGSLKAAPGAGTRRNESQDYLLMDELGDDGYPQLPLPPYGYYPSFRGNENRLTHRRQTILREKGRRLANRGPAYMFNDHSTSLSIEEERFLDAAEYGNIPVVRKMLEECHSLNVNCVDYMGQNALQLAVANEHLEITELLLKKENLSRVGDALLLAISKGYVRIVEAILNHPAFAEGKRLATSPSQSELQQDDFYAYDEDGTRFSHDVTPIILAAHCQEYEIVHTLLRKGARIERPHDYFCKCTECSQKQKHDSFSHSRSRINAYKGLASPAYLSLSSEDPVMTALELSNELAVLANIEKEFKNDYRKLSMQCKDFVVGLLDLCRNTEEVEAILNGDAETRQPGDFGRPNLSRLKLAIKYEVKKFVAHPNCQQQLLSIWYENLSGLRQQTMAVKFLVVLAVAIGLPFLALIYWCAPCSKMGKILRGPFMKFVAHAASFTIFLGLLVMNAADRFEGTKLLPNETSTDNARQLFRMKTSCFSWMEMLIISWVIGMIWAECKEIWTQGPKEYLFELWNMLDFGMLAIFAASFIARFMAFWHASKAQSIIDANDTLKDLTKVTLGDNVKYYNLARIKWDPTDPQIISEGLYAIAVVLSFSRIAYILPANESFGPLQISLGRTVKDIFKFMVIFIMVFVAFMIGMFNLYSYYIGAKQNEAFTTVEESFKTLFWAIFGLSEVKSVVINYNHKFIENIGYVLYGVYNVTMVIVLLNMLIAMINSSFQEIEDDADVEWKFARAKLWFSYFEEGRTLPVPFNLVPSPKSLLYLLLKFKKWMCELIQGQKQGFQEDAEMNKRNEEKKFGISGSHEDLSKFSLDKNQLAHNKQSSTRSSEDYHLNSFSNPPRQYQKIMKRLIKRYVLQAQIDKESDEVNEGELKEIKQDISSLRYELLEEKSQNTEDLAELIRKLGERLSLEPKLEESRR
TRPC4 inh – inhibitors of mouse TRPC4 channel. Q9QUQ5. HEK293 TRPC4beta/mu-opioid, DAMGO-evoked Fluo4 calcium flux; stronger effect = lower value. B-score at 10 µM. hit rate 0.39% among 300,000;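 active means B-score over 3 SD under the library average, no early fluorescence shift, positive overall ratio signal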
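Signal: kinetic Fluo4 fluorescence imaging of calcium influx. Material: stable TRPC4beta/mu-opioid receptor HEK293 cells. Probe or stimulus: DAMGO in two steps, submaximal then maximal.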
TRPC4 PAM – TRPC4 (mouse) allosteric potentiation. HEK293 TRPC4beta/mu-opioid, DAMGO EC20, Fluo-4 Ca2+ flux; stronger effect = higher value. hit rate 0.42% among 310,000. Q9QUQ5. B-score at 10 µM;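 active means B-score of calcium response area above 5 SD of library B-scores, with initial fluorescence ratio within 5 SD of library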;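 further: B-score of integrated fluorescence ratio over time as area under calcium response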
TRPC4 act – activators of mouse TRPC4 channel; Q9QUQ5; HEK293 TRPC4beta/mu-opioid, Fluo4 calcium fluorescence; stronger effect = higher value; hit rate 0.49% among 310,000; B-score at 10 µM;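 active means B-score above 5 SD of library B-scores, and initial fluorescence ratio not above library mean plus 5 SD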;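 further: positive B-score marks a calcium rise read as TRPC4 activation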
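Assay system: HEK293 stable line with TRPC4beta plus mu-opioid receptor; schedule: 45 min room-temperature Fluo4 loading, 110 s read; technique: kinetic Fluo4 calcium fluorescence; evaluation: integrated baseline-normalised fluorescence ratio, converted to per-well B score; controls: buffer (low) and maximal DAMGO (high)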
TRPC6 act – activators of mouse TRPC6 channel; B-score at 10 µM; hit rate 0.13% among 310,000; Q61143; HEK293-TRPC6 membrane potential dye fluorescence; stronger effect = higher value;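 active means B-score of the integrated fluorescence ratio above library mean plus 3 SD, and starting fluorescence ratio within library mean plus 5 SD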;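 further: higher score means more depolarization so channel activation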
Active calls of the source: *; i = inactive. Shown are actives, neighbours in structure and some others; about 2.3% of the full set was active somewhere.

SMILES	TRPC6 inhibitor	TRPC4 inh	TRPC4 PAM	TRPC4 act	TRPC6 act
OC(C#CCN1CCCC1)c1ccccc1 (stereo not given)	i	i	i	i	i
CCc1cc(=O)oc2cc(C)cc(OCC(=O)NC3CC3)c12	i	i	i	i	i
CCOc1ccc(-c2nc(CSCC(=O)NC3CC3)c(C)o2)cc1	i	i	i	i	i
O=C(COC(=O)c1ccc(F)c(S(=O)(=O)N2CCOCC2)c1)NCc1ccco1	i	i	i	i	i
CC(=O)N1CCN(c2ccccc2NC(=O)c2ccc3ccccc3c2)CC1	i	-5*	i	i	i
CSCCCNC(=O)c1ccc(OC2CCN(CCc3ccccc3)CC2)cc1	i	i	i	58*	i
CNC[C@H](Cc1ccccc1)NC[C@@H](Cc1cccc2ccccc12)NCCc1ccc(C)cc1	i	i	i	173*	i
COC(=O)NCC(c1cccnc1)N1CCN(c2ccccc2OC)CC1 (stereo not given)	i	i	i	69*	i
O=C(O)C1C2CCC(CC2)C1C(=O)N1CCN(Cc2ccc(F)cc2)CC1 (stereo not given)	i	i	i	87*	i
CCOC(=O)c1cn(CC)c2cc(N3CCN(C)CC3)c(F)cc2c1=O	i	i	i	i	i
Cc1c(Cl)cccc1NC(=S)NCC(c1cccnc1)N(C)C (stereo not given)	i	i	i	85*	i
CN1CCN(CCCNC(=O)CN2C(=O)COc3ccccc32)CC1	i	-6*	i	i	i
O=C(Nc1ccc(Cl)cc1)N1CCC(c2nc(-c3cccs3)no2)CC1	i	i	i	137*	i
COc1ccccc1N1CCN(CCCNC(=O)Nc2ccccc2)CC1	i	-6*	i	i	i
Cc1ccc(NC2=Nc3ccccc3CC2)cc1	i	i	i	54*	i
Cc1c(CCC(=O)O)c(=O)oc2cc3occ(-c4ccc(Br)cc4)c3cc12	i	i	i	i	i
CCn1c(N2CCN(C(=O)NC3CCCCC3)CC2)nc2ccccc21	i	i	i	46*	i
COc1cc(-c2n[nH]c(=S)n2/N=C/c2cccn2C)cc(OC)c1OC	i	i	i	52*	i
COc1ccc2nc(SCCN(C)C)[nH]c2c1	i	i	i	113*	i
O=C(Nc1ccccc1)N1CCCC(c2nc(-c3cccs3)no2)C1 (stereo not given)	i	i	i	47*	i
COc1ccc(-c2csc(N=C(N)N)n2)cc1	i	i	i	i	i
CN(CC(=O)Nc1ccccc1Br)C(=O)c1ccccc1-c1nc2ccccc2s1	i	i	i	i	i
CCCCOc1ccc(C(=O)NN2CCOCC2)cc1	i	i	i	i	i
Cc1ccc(NC(=O)COc2cccc(-n3cnnn3)c2)cc1[N+](=O)[O-]	i	i	i	i	i
OCCNCCSc1ccc(Cl)cc1	i	i	i	104*	i
SMILES	TRPC6 inhibitor	TRPC4 inh	TRPC4 PAM	TRPC4 act	TRPC6 act
CC(OC(=O)CNC(=O)c1ccc(Cl)c(Cl)c1)C(=O)N1CCOCC1 (stereo not given)	i	i	i	i	i
O=C(CCNC(=O)c1ccc(Cl)cc1)Nc1ccccc1N1CCCCC1	i	-5*	i	i	i
CN(C)S(=O)(=O)c1cccc(NC(=O)Cn2cc(C(F)(F)F)cc(Cl)c2=O)c1	i	i	i	i	i
Cn1c(CN2CCN(c3cccc(Cl)c3)CC2)nc2ccccc21	i	i	i	84*	i
O=C(CCNC(=O)C1CCN(S(=O)(=O)c2ccccc2)CC1)Nc1ccccc1	i	i	i	i	i
CC(C)Cc1ccc(C(C)C(=O)Nc2cccnc2)cc1 (stereo not given)	i	i	i	45*	i
Cc1cc2nc3n(c2cc1C)CC1CC(C(=O)NCc2cccc(C(F)(F)F)c2)N(C)C31 (stereo not given)	i	i	i	i	i
COC(=O)CSc1nnc(CNS(=O)(=O)c2ccc(Br)cc2)n1C	i	-6*	i	i	i
CCCn1c(N2CCN(C(=O)Nc3ccccc3)CC2)nc2ccccc21	i	i	i	i	i
CCc1nc2ccc(C(=O)NCCc3ccc(OC)cc3)cc2nc1CC	i	i	i	i	i
Cc1c(C)n(-c2ccccc2)c2ncnc(NCCCN(C)C)c12	i	i	i	i	i
CC(C)CN1C(=O)c2ccc(C(=O)Nc3ccccc3C(=O)O)cc2C1=O	i	i	i	i	i
CN(C)c1ccc(/C=C/C(=O)c2cccc(Br)c2)cc1	i	i	18*	99*	i
Cc1cccn2c(=O)c3cc(C(=O)NCC4CCCO4)c(=N)n(CCN4CCOCC4)c3nc12 (stereo not given)	i	i	i	i	i
O=C(COC(=O)c1cccc(Br)c1)NCCNC(=O)COC(=O)c1cccc(Br)c1	i	i	i	i	i
O=C(c1ccc(F)cc1)N1CCN(S(=O)(=O)c2ccc(Br)cc2)CC1	i	i	i	i	i
COC(=O)c1[nH]c2ccc(Br)cc2c1NC(=O)CN1CCCc2ccccc21	i	i	i	i	i
CC/C(=N\NS(=O)(=O)c1ccc(C)cc1)c1ccco1	i	i	i	i	i
CCCCOC(=O)/C(=C/c1cn(C)c2ccccc12)NC(=O)c1ccc(OC)cc1	i	i	i	i	i
O=C(CSc1cn[nH]n1)Nc1nc2ccccc2s1	i	i	i	i	i
O=C(c1cccc(C(F)(F)F)c1)N1CCC2(CC1)NCCc1[nH]cnc12	i	i	i	i	i
CCOC(=O)C1(Cc2cccc(F)c2)CCN(Cc2c(C)nn(CC)c2C)CC1	i	-6*	i	i	i
COc1ccc(-c2[nH]ncc2CN2CCC(C(=O)c3ccc(F)cc3)CC2)cc1	i	i	i	i	i
Nc1c2c(nc3sc4c(c13)CCCCC4)CCCCC2	i	-5*	i	i	i
CCN(C(=O)c1c(-c2ccccc2Cl)noc1C)C1CCCCC1	i	-6*	i	i	i
COC(=O)c1ccccc1NC(=S)NC(=O)C1CCCCC1	i	i	16*	i	i

Assay outcomes: PubChem BioAssay, Johns Hopkins Ion Channel Center
